This data set can be described thus: Toxicity liver stage against HepG2, at 10uM. The following applies: human, HepG2-A16-CD81EGFP cells; read-out: INHIBITION
In kind it is cell-based. More on the design: test concentration 10 uM, cell line HepG2-A16-CD81EGFP. In short, it runs like this:
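Uninfected HepG2-A16-CD81EGFP cells, 3 × 10^3 per well, 1536-well, plated on prespotted compound at 10 μM final, parasite-free screening media added to match infected plates; puromycin 10 μM positive, DMSO 0.5% negative; run in parallel with 48 h PbLuc assay at 37 °C, 5% CO2; viability by CellTiter-Glo luminescence, normalized to controls.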
With `CC(C)N[C@@H]1CO[C@H](CNC(=O)Nc2ccccc2)[C@H]1O`, the cytotoxicity at 10 µM worked out at 1.53%.

As for `Cc1ccc2nc(CSCC(=O)Nc3nnc(C(C)C)s3)cc(=O)n2c1`, the cytotoxicity at 10 µM is -4.44%.

On to `Nc1c(N2CCOCC2)ncnc1N1CCOCC1`, for which the cytotoxicity at 10 µM is -1.31%.

With `CCOCC1CN(CCc2ccccc2)Cc2c1cnn2C` (stereo not given), the cytotoxicity at 10 µM was -120%.

On to `CN(C)CC(=O)N1CCC2(CC1)COc1ccccc1S(=O)(=O)N(C)C2`, for which the cytotoxicity at 10 µM turned out to be 0.0039%.

As for `COCC1CN(C(=O)CS(C)(=O)=O)Cc2ncn(CC3CC3)c21` (stereo not given), the cytotoxicity at 10 µM was found to be 5.29%.

Take `COCCC(=O)Nc1cnn(COc2ccc(F)cc2Cl)c1`: the cytotoxicity at 10 µM was -8.68%.

As for `C[C@]1(O)CN(Cc2ncccc2F)CC[C@@H]1Oc1cccc(F)c1`, the cytotoxicity at 10 µM is -2.11%.

For the molecule `Cc1ccc(C)c(CC(=O)NC2CCC(N3C(=O)CCC3=O)CC2)c1` (stereo not given), the cytotoxicity at 10 µM was -1.32%.

In the case of `CCN1CCN(c2ccccc2NC(=O)NCc2ccon2)CC1`, the cytotoxicity at 10 µM came out at 10.4%.

Consider `NC(=O)CSCC(=O)NCC1CCCC1`, for which the cytotoxicity at 10 µM worked out at 3.15%.

Turning to `Cc1nc(C)c(C(C)NCc2c(C)nn(CC(C)C)c2N(C)C)s1` (stereo not given), the cytotoxicity at 10 µM is -2.49%.

In the case of `Cc1nccn1-c1ccc(C(C)NCc2ncc[nH]2)cc1` (stereo not given), the cytotoxicity at 10 µM stood at 1.91%.

Consider `Cc1cc(C)c(S(=O)(=O)Nc2cccc3c2OCCO3)cc1C(=O)O`, for which the cytotoxicity at 10 µM was 5.87%.

Take `CCN(CC)CC(=O)Nc1ccc(-n2ccc(C(N)=O)n2)cc1`: the cytotoxicity at 10 µM is -6.9%.

For the molecule `Cc1ccc(O)c(C(=O)N2CCCC2CC(=O)c2cnn(C)c2)c1` (stereo not given), the cytotoxicity at 10 µM was -3.81%.

With `Cc1cc2n(n1)CC(CNC1CCN(Cc3ccccn3)CC1)CN2` (stereo not given), the cytotoxicity at 10 µM is 3.67%.

As to `CC(C)c1noc(CCCC(=O)NC(C)c2nnc3n2CCC3)n1` (stereo not given), the cytotoxicity at 10 µM was 9.96%.

On to `O=C1NCC2CN(Cc3ccccc3OCc3ccccn3)CCN12` (stereo not given), for which the cytotoxicity at 10 µM was -1.36%.

For `Cc1nc(C)n(CC2CCCN2Cc2nnc(-c3ccco3)o2)n1` (stereo not given), the cytotoxicity at 10 µM turned out to be 11.4%.

As for `Cc1cccc(CNCC2COC3(CCCC3)O2)c1C` (stereo not given), the cytotoxicity at 10 µM is -150%.

Regarding `N#Cc1cccc(S(=O)(=O)Nc2c(F)cccc2N2CCCC2)c1`, the cytotoxicity at 10 µM came out at 2.62%.

As to `CCN(C(=O)NCc1ccccc1OC(F)F)C(C)c1cccnc1` (stereo not given), the cytotoxicity at 10 µM is -2.28%.

Regarding `Cc1n[nH]c(SCC(=O)NC(c2ccncc2)C(C)C)n1` (stereo not given), the cytotoxicity at 10 µM is 16.4%.

For `O=C(NCc1ccccc1F)Nc1ccn(CCN2CCOCC2)n1`, the cytotoxicity at 10 µM is -7.85%.

`CC(NC(=O)CCC(C)(C)C)C(=O)Nc1ccc(-n2cncn2)cc1` (stereo not given): the cytotoxicity at 10 µM is -3.46%.

`Cc1cccc(C(=O)N2CCN(CCC(C)C)CC2)n1`: the cytotoxicity at 10 µM was -3.53%.

For `FC(F)(F)c1n[nH]c2c1CN(CCc1ccccn1)CC2`, the cytotoxicity at 10 µM was 3.76%.

Take `Cc1ccc2oc(CNC(C)c3nnc4n3CCCC4)cc2c1` (stereo not given): the cytotoxicity at 10 µM is -17.9%.

As to `CCN(CC)C1CCN(C(=O)NCc2c(C)noc2C)CC1`, the cytotoxicity at 10 µM was -3.71%.

As to `CC(C)CN1CCC(NC(=O)c2ccc(F)cc2I)CC1`, the cytotoxicity at 10 µM is -33.9%.

For the molecule `COc1cc(N2C[C@@H]3COC[C@@H](Cc4nnc(C)o4)[C@@H]3C2)ncn1`, the cytotoxicity at 10 µM is -112%.

For `c1cc(-c2n[nH]cc2-c2ccnc(N3CCCCCC3)n2)ccn1`, the cytotoxicity at 10 µM is -0.252%.

Consider `CC(C)N1CCCC2(CCN(C(=O)COCC(F)(F)C(F)F)C2)C1=O` (stereo not given), for which the cytotoxicity at 10 µM amounted to 13.1%.

On to `C=Cc1ccc(C(=O)N2CCCC(Nc3ccccc3)C2)cc1` (stereo not given), for which the cytotoxicity at 10 µM is -9.01%.

As to `CC(C)Nc1ccnc(N2Cc3cnc(C(C)(C)C)nc3C2)n1`, the cytotoxicity at 10 µM worked out at 8.33%.

With `O=C(N[C@H]1CN(c2nc(CO)cs2)C[C@@H]1C1CC1)C1CCCCC1`, the cytotoxicity at 10 µM was -0.464%.

Regarding `CCCS(=O)(=O)NCc1cccnc1Oc1ccc(C)c(F)c1F`, the cytotoxicity at 10 µM is -2.19%.

With `CNC(=O)c1n[nH]c2c1C(c1cccc3c1OC(C)(C)C3)CC(=O)N2` (stereo not given), the cytotoxicity at 10 µM came out at 0.0642%.

Regarding `CCC(=O)Nc1cccc(C(=O)NCCC2=CSC3=NCCCN23)c1`, the cytotoxicity at 10 µM amounted to 1.93%.

As for `Cc1cc(-c2nn(C)c(Cl)c2CN2CCC3(CC2)[C@H](O)C[C@@H]3O)no1`, the cytotoxicity at 10 µM was -5.66%.

Regarding `CCO[C@H]1C[C@@H](O)C12CCN(C1Cc3ccccc3C1)CC2`, the cytotoxicity at 10 µM worked out at 4.54%.

Consider `O=C(c1ccc(=O)[nH]c1)N1CCC(Oc2cccc(C(F)(F)F)c2)CC1`, for which the cytotoxicity at 10 µM was 2.26%.

`CC(C)OC(=O)N1CCCC(c2nccn2Cc2ccncc2)C1` (stereo not given): the cytotoxicity at 10 µM is 4.56%.

Take `COCCN(C)C[C@@H]1CN(C(=O)NC2CCCCC2)C[C@@H]1CO`: the cytotoxicity at 10 µM stood at 3.41%.

Turning to `CSc1ncc(CNC(C)c2cnn(-c3ccc(F)cc3F)c2C)cn1` (stereo not given), the cytotoxicity at 10 µM is 2.77%.

In the case of `Cc1ccc(CN2CCN(Cc3ccncc3)CC2=O)cc1`, the cytotoxicity at 10 µM was -5.64%.

On to `COCCCN1CCN(C(=O)C(c2cccc(F)c2)N(C)C)CC1` (stereo not given), for which the cytotoxicity at 10 µM is -13.1%.

For `O=C(c1nc2sccn2c1-c1ncc[nH]1)N1CCCCC1`, the cytotoxicity at 10 µM amounted to 7.52%.

Take `Cc1ccccc1C1CCCN1C(=O)CN1CC2(CCNCC2)OC1=O` (stereo not given): the cytotoxicity at 10 µM is -11.1%.

Turning to `CC(C)(C)n1cc(C2=CCN(CCc3ccccc3)CC2)cn1`, the cytotoxicity at 10 µM was 14.3%.

On to `COCC(=O)N1CCC(c2nccnc2Oc2cccnc2C)CC1`, for which the cytotoxicity at 10 µM came to 6.79%.

As to `Cc1cc(C)c(CNC(=O)c2ccc3c(c2)CCC3)c(=O)[nH]1`, the cytotoxicity at 10 µM came out at 0.983%.

`CNS(=O)(=O)c1ccc(CNC(=O)Nc2cn[nH]c2)cc1`: the cytotoxicity at 10 µM is -8.75%.

Turning to `Cc1cnn(CCNCC(O)COc2cc(Cl)ccc2Cl)c1` (stereo not given), the cytotoxicity at 10 µM is 2.22%.

For the molecule `Cn1ncc2c1CCCC2NCc1cccc2c1OCCCO2` (stereo not given), the cytotoxicity at 10 µM was -9.86%.

Turning to `O=C(CCc1ccccc1F)NS(=O)(=O)c1ccc2c(c1)OCCO2`, the cytotoxicity at 10 µM is -18.6%.

For `CCc1ncncc1C(=O)N1CCN(Cc2ccco2)CC1`, the cytotoxicity at 10 µM is -4.91%.

Turning to `CN1CCN(C(=O)c2ccc(=O)n(C)c2)c2ccccc21`, the cytotoxicity at 10 µM is -11.5%.

`CCC(=O)NC1CCN(c2cccc(CC)c2)CC1`: the cytotoxicity at 10 µM was -4.16%.

Consider `Cc1cccc(C)c1OCCNC(=O)NC(C)c1nncn1C` (stereo not given), for which the cytotoxicity at 10 µM came to 7.8%.

As to `CC1(C)CC(N(Cc2ccncc2)Cc2cccnc2)CC(C)(C)N1`, the cytotoxicity at 10 µM is -14.6%.

Turning to `COc1ccc(CN(Cc2cncn2C)CC2CCCO2)c(OC)c1` (stereo not given), the cytotoxicity at 10 µM is -4.48%.

With `Cc1nnc(N2C[C@@H](OCCCn3cccn3)[C@H]3OCCC[C@H]32)s1`, the cytotoxicity at 10 µM was -8.19%.

Regarding `Cc1noc([C@@H]2CC[C@@H]3[C@@H](CCN3c3nnc(C)s3)O2)n1`, the cytotoxicity at 10 µM stood at 9.28%.

`O=C(COc1ccccc1)N1C[C@@H]2COC[C@]2(COc2cccnc2)C1`: the cytotoxicity at 10 µM was -100%.

Consider `CNC(=O)[C@H]1CO[C@H]2CCN(Cc3ccc4ccccc4n3)C[C@H]2C1`, for which the cytotoxicity at 10 µM was determined as 8.05%.

With `Cc1nc(CN2C(=O)CC[C@@H]3[C@H]2CCN3C2CCOCC2)cs1`, the cytotoxicity at 10 µM is -147%.

With `CNC(=O)c1cnc(C=Cc2cc(OC)c(O)c(OC)c2)s1`, the cytotoxicity at 10 µM was 1.64%.

Take `CN1[C@@H]2CC[C@H]1CN(C(=O)CCc1csc(N)n1)CC2`: the cytotoxicity at 10 µM was -0.0143%.

These data come from ChEMBL document CHEMBL4513216, “Probing the Open Global Health Chemical Diversity Library for Multistage-Active Starting Points for Next-Generation Antimalarials” (ACS Infect Dis, 2020).
